Results: ChEMBL document CHEMBL4819098, “Novel 1,2,4-triazine-quinoline hybrids: The privileged scaffolds as potent multi-target inhibitors of LPS-induced inflammatory response via dual COX-2 and 15-LOX inhibition” (Eur J Med Chem, 2021)

Legend:
[1] = biological target: T1, Prostaglandin G/H synthase 1 (Ovis aries, UniProt P05979); experiment: Inhibition of ovine COX-1 using arachidonic acid as substrate preincubated with enzyme for 5 mins followed by substrate addition by colorimetric analysis
T1 sequence (P05979 whole entry): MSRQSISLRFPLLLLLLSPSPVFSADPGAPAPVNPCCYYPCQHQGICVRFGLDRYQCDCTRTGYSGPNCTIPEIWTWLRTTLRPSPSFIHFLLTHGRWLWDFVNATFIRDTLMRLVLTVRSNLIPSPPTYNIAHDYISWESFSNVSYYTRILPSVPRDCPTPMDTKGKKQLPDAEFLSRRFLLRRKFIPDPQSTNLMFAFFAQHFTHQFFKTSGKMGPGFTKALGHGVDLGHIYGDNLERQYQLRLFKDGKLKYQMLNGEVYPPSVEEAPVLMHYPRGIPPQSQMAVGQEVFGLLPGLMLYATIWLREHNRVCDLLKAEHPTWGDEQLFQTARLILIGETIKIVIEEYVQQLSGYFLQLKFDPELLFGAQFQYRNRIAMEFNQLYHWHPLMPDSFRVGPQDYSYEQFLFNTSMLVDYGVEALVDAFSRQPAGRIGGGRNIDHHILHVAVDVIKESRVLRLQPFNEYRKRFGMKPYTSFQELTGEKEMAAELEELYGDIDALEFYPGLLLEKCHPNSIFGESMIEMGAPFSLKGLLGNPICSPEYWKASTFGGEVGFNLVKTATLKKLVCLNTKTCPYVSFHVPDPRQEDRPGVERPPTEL

[2] = biological target: T2, Prostaglandin G/H synthase 2 (Homo sapiens, UniProt P35354); experiment: Inhibition of human recombinant COX-2 using arachidonic acid as substrate preincubated with enzyme for 5 mins followed by substrate addition by colorimetric analysis
T2 sequence (P35354 whole entry): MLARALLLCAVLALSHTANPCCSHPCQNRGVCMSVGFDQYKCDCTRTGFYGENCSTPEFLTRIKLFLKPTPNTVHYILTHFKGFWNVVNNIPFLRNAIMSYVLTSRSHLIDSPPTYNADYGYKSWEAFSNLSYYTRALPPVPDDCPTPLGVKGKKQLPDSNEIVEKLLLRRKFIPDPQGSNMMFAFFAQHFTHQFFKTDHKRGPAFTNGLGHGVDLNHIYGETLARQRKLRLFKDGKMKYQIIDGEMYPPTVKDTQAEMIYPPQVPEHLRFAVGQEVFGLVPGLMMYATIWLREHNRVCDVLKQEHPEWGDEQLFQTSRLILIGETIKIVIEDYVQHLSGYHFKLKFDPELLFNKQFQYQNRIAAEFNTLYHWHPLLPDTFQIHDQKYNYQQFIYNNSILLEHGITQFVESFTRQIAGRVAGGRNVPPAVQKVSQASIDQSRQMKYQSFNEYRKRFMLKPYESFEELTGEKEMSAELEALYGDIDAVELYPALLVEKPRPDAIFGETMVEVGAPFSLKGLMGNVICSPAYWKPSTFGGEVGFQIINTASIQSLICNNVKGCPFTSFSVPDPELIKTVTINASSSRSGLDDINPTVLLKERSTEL

[3] = Selectivity index, ratio of IC50 for ovine COX-1 to IC50 for human recombinant COX-2
How it was run: (§1)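 Enzyme kit assay with ovine COX-1 and human recombinant COX-2. IC50 determined from three replicates. Selectivity index taken as IC50(COX-1)/IC50(COX-2).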

[4] = Inhibition of soybean 15-LOX using arachidonic acid or linolenic acid as substrate in presence of hydrogen peroxide incubated for 5 mins by colorimetric analysis; design: species or system Glycine max
[5] = test system: RAW264.7; experiment: Inhibition of LPS-induced NO production in mouse RAW264.7 cells preincubated for 2 hrs followed by LPS stimulation and measured after 20 hrs by DAF-FM based fluorescence analysis; type: functional, cell-based
[6] = test system: RAW264.7; experiment: Antioxidant activity in mouse RAW264.7 cells assessed as inhibition of LPS-induced intracellular ROS production preincubated for 2 hrs followed by LPS stimulation and measured after 20 hrs by DCFH-DA staining based fluorescence analysis; type: functional, cell-based
[7] = test system: RAW264.7; experiment: Inhibition of LPS-induced TNFalpha production in mouse RAW264.7 cells preincubated for 2 hrs followed by LPS stimulation and measured after 20 hrs by ELISA; type: functional, cell-based
[8] = test system: RAW264.7; experiment: Inhibition of LPS-induced IL-6 production in mouse RAW264.7 cells preincubated for 2 hrs followed by LPS stimulation and measured after 20 hrs by ELISA; type: functional, cell-based
[9] = test system: RAW264.7; experiment: Inhibition of LPS-induced 15(S)-HETE production in mouse RAW264.7 cells preincubated for 2 hrs followed by LPS stimulation and measured after 20 hrs by ELISA; type: functional, cell-based
[10] = biological target: T3, Prostaglandin G/H synthase 2 (Homo sapiens) (UniProt P35354); experiment: Potency index, ratio of diclofenac sodium IC50 to test compound IC50 for human recombinant COX-2 using arachidonic acid as substrate preincubated with enzyme for 5 mins followed by substrate addition by colorimetric analysis
T3 sequence (whole entry): T2 sequence (P35354 whole entry)

[11] = test system: RAW264.7; experiment: Cytotoxicity against mouse RAW264.7 cells assessed as reduction in cell viability by MTS assay; type: cell-based
How it was run: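 RAW 264.7 macrophage viability at the tested concentrations measured by MTS assay.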

[12] = test system: RAW264.7; experiment: Potency index, ratio of celecoxib IC50 to test compound IC50 for inhibition of LPS-induced NO production in mouse RAW264.7 cells preincubated for 2 hrs followed by LPS stimulation and measured after 20 hrs by DAF-FM based fluorescence analysis; type: functional; details: time 22 hrs
[13] = test system: RAW264.7; experiment: Potency index, ratio of diclofenac sodium IC50 to test compound IC50 for inhibition of LPS-induced NO production in mouse RAW264.7 cells preincubated for 2 hrs followed by LPS stimulation and measured after 20 hrs by DAF-FM based fluorescence analysis; type: functional; details: time 22 hrs
[14] = test system: RAW264.7; experiment: Cytotoxicity against mouse RAW264.7 cells assessed as reduction in cell viability at 50 uM by MTS assay; type: cell-based; details: raw264.7, 50 µM
[15] = test system: RAW264.7; experiment: Potency index, ratio of celecoxib IC50 to test compound IC50 for inhibition of LPS-induced IL-6 production in mouse RAW264.7 cells preincubated for 2 hrs followed by LPS stimulation and measured after 20 hrs by ELISA; type: functional; details: time 22 hrs
[16] = test system: RAW264.7; experiment: Potency index, ratio of diclofenac sodium IC50 to test compound IC50 for inhibition of LPS-induced IL-6 production in mouse RAW264.7 cells preincubated for 2 hrs followed by LPS stimulation and measured after 20 hrs by ELISA; type: functional; details: time 22 hrs
[17] = Inhibition of soybean 15-LOX; design: species or system Glycine max
How it was run: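 Soybean 15-LOX run with a lipoxygenase inhibitor screening kit according to the manufacturer's instructions. IC50 values reported.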

[18] = biological target: T1, Prostaglandin G/H synthase 1; experiment: Inhibition of ovine COX-1; how it was run: as §1
[19] = biological target: T2, Prostaglandin G/H synthase 2; experiment: Inhibition of human recombinant COX-2; how it was run: as §1
[20] = test system: RAW264.7; experiment: Potency index, ratio of celecoxib IC50 to test compound IC50 for inhibition of LPS-induced TNFalpha production in mouse RAW264.7 cells preincubated for 2 hrs followed by LPS stimulation and measured after 20 hrs by ELISA; type: functional; details: time 22 hrs
[21] = test system: RAW264.7; experiment: Potency index, ratio of diclofenac sodium IC50 to test compound IC50 for inhibition of LPS-induced TNFalpha production in mouse RAW264.7 cells preincubated for 2 hrs followed by LPS stimulation and measured after 20 hrs by ELISA; type: functional; details: time 22 hrs

SMILES	IC50 [1] [µM]	IC50 [2] [µM]	Ratio IC50 [3]	IC50 [4] [µM]	IC50 [5] [µM]	IC50 [6] [µM]	IC50 [7] [µM]	IC50 [8] [µM]	IC50 [9] [µM]	Ratio IC50 [10]	Activity [11]	Ratio IC50 [15]	further results
COc1ccc2nc(O)c(/C=N/n3c(=S)[nH]nc(Cc4cc(OC)c(OC)c(OC)c4)c3=O)cc2c1	11.8	0.06	197	2.57	> 50	> 50	> 50	> 50	> 50	14	Non-Toxic	–	–
COc1cc(Cc2n[nH]c(=S)n(/N=C/c3cc4cc(C)ccc4nc3O)c2=O)ccc1O	10.3	0.085	121	1.97	> 50	> 50	> 50	> 50	> 50	–	Non-Toxic	–	–
COc1cc(Cc2n[nH]c(=S)n(/N=C/c3cc4ccc(OCc5ccccc5)cc4nc3Cl)c2=O)cc(OC)c1OC	7.7	0.12	64.2	3.39	6.76	4.36	16	6.11	2.03	7	Non-Toxic	1.8	Ratio IC50 [12]: 3; Ratio IC50 [13]: 6; Activity [14]: Toxic; Ratio IC50 [16]: 2.1
O=C1N/C(=N\c2nnc(-c3ccc(O)cc3)s2)S/C1=C\c1ccccc1	–	–	–	–	–	–	–	–	–	–	–	–	IC50 [17]: 5.74 µM; IC50 [18]: 4.66 µM; IC50 [19]: 0.085 µM
COc1cc(Cc2n[nH]c(=S)n(/N=C/c3cc4cccc(C)c4nc3Cl)c2=O)cc(OC)c1OC	8.3	0.16	51.9	1.86	25.8	–	0.4	3.99	1.46	5.3	Non-Toxic	2.8	Ratio IC50 [20]: 25; Ratio IC50 [21]: 25; Ratio IC50 [16]: 3.2
O=c1c(Cc2ccccc2)n[nH]c(=S)n1/N=C/c1cc2ccccc2nc1O	11.3	0.054	209	2.12	> 50	> 50	> 50	> 50	> 50	15.6	Non-Toxic	–	–
O=c1c(Cc2cccs2)n[nH]c(=S)n1/N=C/c1cc2ccccc2nc1O	11.1	0.079	140	2.13	9.37	> 50	> 50	> 50	> 50	–	Non-Toxic	–	–
COc1cc(Cc2n[nH]c(=S)n(/N=C/c3cc4cc(C)ccc4nc3O)c2=O)cc(OC)c1OC	11.5	0.065	177	2.06	6.34	6.67	–	–	8.86	12.9	Non-Toxic	–	Ratio IC50 [12]: 3; Ratio IC50 [13]: 6
CC(C)Oc1ccc2nc(O)c(/C=N/n3c(=S)[nH]nc(Cc4ccccc4)c3=O)cc2c1	6.6	0.32	20.6	3.49	> 50	1.91	34.6	12.9	0.42	2.6	Non-Toxic	–	–
Cc1ccc2nc(O)c(/C=N/n3c(=S)[nH]nc(Cc4cccs4)c3=O)cc2c1	9	0.11	81.8	2.38	36.8	10.9	3.4	11.8	7.13	7.6	Non-Toxic	–	–
COc1ccc(/C=C\C(=O)c2cc(-n3cc(CN4C(=O)C(=O)c5ccccc54)nn3)ccc2O)cc1	–	–	–	–	–	–	–	–	–	–	–	–	IC50 [17]: 1.95 µM; IC50 [18]: 13.3 µM; IC50 [19]: 0.037 µM
COc1ccc2nc(O)c(/C=N/n3c(=S)[nH]nc(Cc4ccccc4)c3=O)cc2c1	10.5	0.068	154	1.97	6.93	3.95	> 50	5.98	3.91	12.4	Non-Toxic	1.9	Ratio IC50 [12]: 3; Ratio IC50 [13]: 6; Ratio IC50 [16]: 2.2
Cc1ccc2nc(O)c(/C=N/n3c(=S)[nH]nc(Cc4ccccc4)c3=O)cc2c1	5.9	0.28	21.1	2.66	33.5	7.31	30.3	13.5	21.3	3	Non-Toxic	–	–
COc1ccc2cc(/C=N/n3c(=S)[nH]nc(Cc4cc(OC)c(OC)c(OC)c4)c3=O)c(O)nc2c1	9.7	0.097	–	2.18	> 50	4.52	2.61	5.54	18.6	8.7	Non-Toxic	2	Ratio IC50 [16]: 2.3
COc1ccc2cc(/C=N/n3c(=S)[nH]nc(Cc4ccccc4)c3=O)c(O)nc2c1	10.2	0.073	140	2.32	16.1	3.78	8.41	7.36	3.6	11.5	Non-Toxic	1.5	Activity [14]: Toxic
